# MBD2 DNA inh = inhibitors of MBD2 binding to methylated DNA, primary screen, biochemical, TR-FRET, DNA-binding domain, human; Methyl-CpG-binding domain protein 2 (Homo sapiens), Q9UBB5; MBD2 binding to methylated oligonucleotide; inhibition, % at 4.4 µM; 0.31% of 370,000 active; AID 686964, 2013; in the data active = inhibition above about 13%
# UHRF1 binding = UHRF1 methylated DNA binding inhibitors, primary screen, counter-screen for MBD2 inhibitor project, biochemical, TR-FRET, human UHRF1, single concentration; E3 ubiquitin-protein ligase UHRF1 (Homo sapiens), Q96T88; AID 687016, 2013; UHRF1 binding to methylated oligo; 0.75% of 370,000 active; inhibition, % at 4.4 µM;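 also: UHRF1 SRA domain binding a hemimethylated CpG hairpin DNA probe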
# LEDGF integ inh = blockers of LEDGF/p75-dependent integrase strand transfer – biochemical, TR-FRET, high throughput, primary screen; 0.64% of 370,000 active; inhibition, % at 3.7 µM; HIV-1 integrase (with human LEDGF/p75); AID 743269, 2014; TR-FRET IN-LEDGF/p75 DNA integration, Eu/Cy5;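 active = inhibition above the screen-wide mean plus 3 SD, cut at about 13% in these data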;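 also: signal is the Cy5 over europium emission ratio at 671 and 618 nm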
# TDP2 inh = human TDP2 enzyme inhibitors, primary screen, biochemical, epi absorbance, recombinant enzyme | AID 720702, 2013 | 0.34% of 370,000 active | Tyrosyl-DNA phosphodiesterase 2 (Homo sapiens), O95551 | inhibition, % at 12.8 µM | T5PNP hydrolysis, p-nitrophenol absorbance 415 nm;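 active = inhibition above the mean of all tested compounds plus 3 SD, set per campaign, cut at about 25% in these data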
# Target sequence (O95551 whole entry, looked up): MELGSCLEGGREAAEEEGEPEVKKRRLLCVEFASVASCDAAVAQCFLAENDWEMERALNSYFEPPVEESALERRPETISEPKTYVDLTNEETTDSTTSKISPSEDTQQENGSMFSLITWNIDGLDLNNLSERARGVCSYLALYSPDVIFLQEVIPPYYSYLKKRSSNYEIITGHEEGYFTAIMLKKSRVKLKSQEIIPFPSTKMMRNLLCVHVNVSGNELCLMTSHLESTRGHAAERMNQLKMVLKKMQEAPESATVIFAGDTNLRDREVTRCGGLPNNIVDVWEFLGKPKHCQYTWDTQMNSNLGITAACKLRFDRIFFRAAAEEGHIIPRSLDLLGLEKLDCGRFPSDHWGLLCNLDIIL
#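 Evaluation: % inhibition relative to enzyme-containing and enzyme-free wells. Material: recombinant human TDP2. Benchmarks: enzyme-free and DMSO wells. Timing: enzyme reaction with compound for 2 h at 37 °C. Compound dosing: 12.8 µM only. Measured by: p-Nitrophenol epi absorbance. Reagent: T5PNP substrate at 5 mM, a TopII-DNA adduct mimic. Replication: single well per compound.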
# UHRF1 DNA bind = UHRF1 methylated DNA binding inhibitors, counter-screen for MBD2 inhibitor project, biochemical, TR-FRET, human UHRF1; shares compounds with MBD2 DNA inh; UHRF1 binding to methylated oligonucleotide; inhibition, % at 4.4 µM; 25% of 1,000 active; AID 720530, 2013;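 also: UHRF1 SRA domain binding a labeled hemimethylated CpG hairpin DNA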
# MBD2 confirm = inhibitors of MBD2 binding to methylated DNA, confirmation, biochemical, TR-FRET, DNA-binding domain, human; inhibition, % at 4.4 µM; AID 720531, 2013; shares compounds with MBD2 DNA inh; TR-FRET MBD2-DBD binding to methylated oligonucleotide; 26% of 1,000 active; in the data active = inhibition above about 14%
# Hits are given with their value; i = inactive; nt = not tested or not shown. Shown are actives, neighbours in structure and some others; about 1.6% of the full set was active somewhere. Rule as the data show it, unless noted: active = inhibition above about 21%; inactive = the rest.
SMILES,MBD2 DNA inh,UHRF1 binding,LEDGF integ inh,TDP2 inh,UHRF1 DNA bind,MBD2 confirm
CCOC(=O)Cn1cc(CN2CCS(=O)(=O)N(Cc3ccccc3)C(C(=O)OC)C2)nn1 (stereo not given),13.8,i,i,i,i,i
NS(=O)(=O)c1ccc(-c2c(-c3ccccc3)sc3ccccc23)cc1,14,22,i,i,i,i
Cc1ccc(C2(c3noc(CN4CCC(c5ccncc5)CC4)n3)CCCC2)cc1,i,i,i,i,nt,nt
COC(=O)C1C(=O)C=C(Nc2ccc(F)cc2)CC1c1ccc(OC)cc1 (stereo not given),i,i,i,i,nt,nt
O=C(c1cc([N+](=O)[O-])ccc1Cl)N1CCN(Cc2ccccc2)CC1,i,i,i,i,nt,nt
COc1ccc(CN2CCN(Cc3ccc(C)cc3)CC2)c(OC)c1,31.6,i,i,i,i,i
O=C(O)c1cccc2c3c([nH]c12)CCCC3,18,i,i,i,i,i
NC(CO)c1csc(Nc2ccc(C(F)(F)F)cn2)n1 (stereo not given),i,i,i,i,nt,nt
O=C(CSCc1ccccc1)Nc1ccc(F)c(F)c1,16,i,i,i,i,i
Cc1csc(NC(=O)CSc2nc(C)cs2)n1,i,i,i,i,nt,nt
C[C@H]1CN([C@@H](C)CO)C(=O)Cc2cc(NC(=O)C3CC3)ccc2O[C@H]1CN(C)Cc1ccc(Oc2ccccc2)cc1,17,i,i,i,i,i
Cc1ccc(C(=O)O)cc1-c1ccc(/C=C2/NC(=O)N(c3ccccc3)C2=O)o1,14,43,i,i,30,i
CCN1CCN(CC(=O)Nc2nc3ccccc3s2)CC1,i,i,i,i,nt,nt
Cc1ccc(S(=O)(=O)N(C)C)cc1NC(=O)CCc1ccccc1,21,i,i,i,i,i
Cc1ccc2c(nc3s/c(=C\c4ccc(-c5ccccc5C(=O)O)o4)c(=O)n32)c1C,15,34,i,i,i,i
CCCCNC(=O)CCC(=O)NNc1nc2ccccc2c2nc(-c3ccccc3)nn12,i,i,i,i,nt,nt
O=C(C(=O)N1CCC(CNS(=O)(=O)c2ccccc2OC(F)(F)F)CC1)c1cccs1,28,27,i,i,i,i
CCC(C)[C@H](NC(=O)NC1CCN(Cc2ccccc2)CC1)C(=O)OC (stereo not given in full),15,i,i,i,i,i
CSc1nc(SCCO)c2sc3nc(-c4ccco4)c4c(c3c2n1)CC(C)(C)OC4,i,i,i,i,nt,nt
COc1ccc(-c2sc3ccccc3c2-c2ccc(O)cc2)cc1,i,i,i,i,nt,nt
O=C(c1cc(COc2ccc(F)cc2F)on1)N1CCN(C(=O)c2ccco2)CC1,i,i,i,i,nt,nt
Cc1ccc(C(=O)Nc2nc(-c3ccco3)c(-c3ccco3)s2)o1,40,88,85,i,i,i
COc1ccc2oc(C(=O)OCC(=O)N(C)c3ccccc3)c(C)c2c1,i,i,i,i,nt,nt
CN1C2=N[C@@H](c3ccc4ccccc4c3)CC(=O)N2/C(=C\c2ccccc2)[C@H]1c1ccccc1,14.1,28.4,i,i,i,i
CC(=O)N1c2ccc(S(=O)(=O)N3c4ccccc4CC3C)cc2CC1C (stereo not given),i,i,i,i,nt,nt
CCCCN1CC(COCc2ccccc2)Oc2cccc(Oc3ccc(OC)cc3)c2S1(=O)=O (stereo not given),i,i,i,i,nt,nt
COc1ccc(C(N)c2csc(Nc3cc(Oc4ccccc4)ncn3)n2)cc1 (stereo not given),i,i,i,i,nt,nt
COc1ccc(C(C(=O)NC2CCCC2)N(Cc2cccs2)C(=O)c2ccn[nH]2)cc1OC (stereo not given),i,i,i,i,nt,nt
CCCNC(=O)c1ccccc1NC(=O)Nc1ccccc1C,i,i,i,i,nt,nt
CCCN(CCC)CCCNc1ccc2nnc(-c3ccc(F)cc3)n2n1,i,i,i,i,nt,nt

# Assay outcomes: PubChem, The Scripps Research Institute Molecular Screening Center
